ChEMBL document CHEMBL3228026, “Inhibition of gastric acid secretion by 1,8-naphthyridin-2(1H)-ones” (J Med Chem, 1979)
Calls of active or inactive are those of the source.

What was measured:
[1] = tested on: Canis familiaris; assay: Antisecretory activity in Beagle dog assessed as inhibition of gastrin tetrapeptide-stimulated gastric acid secretion at 20 mg/kg, po administered 1 hr prior to gastrin tetrapeptide challenge measured every 30 mins for 90 mins relative to placebo control; assay type: functional; conditions: Canis lupus familiaris, Stomach
Method in brief: (§1)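 Conscious female beagles (7–10 kg) with a chronic gastric fistula received compound through the gastric cannula, called oral. Gastric output was collected over three 30-min periods (90 min) after the stimulant. Titratable acid in an aliquot was titrated to pH 7 with 0.01 N NaOH using a glass-calomel electrode. The value is the maximal % drop in acid concentration against a placebo trial in the same dog, with SE where more than two animals.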

[2] = tested on: Canis familiaris; assay: Antisecretory activity in Beagle dog assessed as inhibition of histamine-stimulated gastric acid secretion at 40 mg/kg, po administered 1 hr prior to histamine challenge measured every 30 mins for 90 mins relative to placebo control; assay type: functional, organism-based; parameters: dose 40 mg/kg; conditions: Canis lupus familiaris, Stomach; method in brief: as §1
[3] = biological target: Histamine H2 receptor (Rattus norvegicus) (UniProt P25102); assay: Antagonist activity at histamine H2 receptor in Charles River rat assessed as inhibition of histamine-mediated electrically stimulated uterine contraction at 20 ug/mL relative to histamine-treated placebo
Method in brief: (§2)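 Uteri taken from female rats (150–200 g) primed with diethylstilbesterol (0.16 mg/rat) 16–20 h before sacrifice. Single horns were held in McEwen's solution at 34 °C under 95% O2–5% CO2. They were stimulated electrically every 50 s for 10 s with maximal current and 60 Hz trains of 1-ms pulses, and the block of the histamine response was scored. Footnote cutoff: under 30% reduction with test compound at 20 µg/mL.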

[4] = biological target: Histamine H2 receptor (Rattus norvegicus, UniProt P25102); assay: Antagonist activity at histamine H2 receptor in Charles River rat assessed as inhibition of histamine-mediated electrically stimulated uterine contraction; method in brief: as §2
[5] = biological target: Histamine H2 receptor (Cavia porcellus) (UniProt P47747); assay: Antagonist activity at histamine H2 receptor in Hartley guinea pig atrium assessed as ratio of histamine concentration required in control to that required in presence of compound to increase atrium rate by 50 beats/min at 10 ug/mL; conditions: Cardiac atrium
Method in brief: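 Spontaneously beating Hartley guinea pig atria were dissected free of other myocardium and held in McEwen's solution on a transducer. Rate was counted from the tracing. Histamine was given at increasing concentrations (0.05–3.2 µg/mL) with placebo or with inhibitor at 10 µg/mL. The value is the ratio of histamine concentration needed to raise rate by 50 beats/min in the placebo trial to that needed with compound.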

[6] = tested on: Canis familiaris; assay: Antisecretory activity in Beagle dog assessed as inhibition of histamine-stimulated gastric acid secretion at 20 mg/kg, po administered 1 hr prior to histamine challenge measured every 30 mins for 90 mins relative to placebo control; assay type: functional; conditions: Canis lupus familiaris, Stomach; method in brief: as §1
[7] = tested on: Canis familiaris; assay: Antisecretory activity in Beagle dog assessed as inhibition of gastrin tetrapeptide-stimulated gastric acid secretion at 40 mg/kg, po administered 1 hr prior to gastrin tetrapeptide challenge measured every 30 mins for 90 mins relative to placebo control; assay type: functional, organism-based; parameters: dose 40 mg/kg; conditions: Canis lupus familiaris, Stomach; method in brief: as §1

Sequence of Histamine H2 receptor (P25102 whole entry): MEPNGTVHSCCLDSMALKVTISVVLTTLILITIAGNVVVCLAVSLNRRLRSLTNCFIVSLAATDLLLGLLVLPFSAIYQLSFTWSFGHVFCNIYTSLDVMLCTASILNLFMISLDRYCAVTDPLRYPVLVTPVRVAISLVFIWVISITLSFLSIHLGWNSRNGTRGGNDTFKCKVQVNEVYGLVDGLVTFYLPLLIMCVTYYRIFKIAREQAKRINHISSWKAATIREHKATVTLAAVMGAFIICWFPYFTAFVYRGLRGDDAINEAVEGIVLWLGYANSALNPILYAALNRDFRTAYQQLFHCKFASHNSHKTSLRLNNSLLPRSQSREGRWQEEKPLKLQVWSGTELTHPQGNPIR
Sequence of Histamine H2 receptor (Rattus norvegicus) (P25102 whole entry): as above
Sequence of Histamine H2 receptor (Cavia porcellus) (P47747 whole entry): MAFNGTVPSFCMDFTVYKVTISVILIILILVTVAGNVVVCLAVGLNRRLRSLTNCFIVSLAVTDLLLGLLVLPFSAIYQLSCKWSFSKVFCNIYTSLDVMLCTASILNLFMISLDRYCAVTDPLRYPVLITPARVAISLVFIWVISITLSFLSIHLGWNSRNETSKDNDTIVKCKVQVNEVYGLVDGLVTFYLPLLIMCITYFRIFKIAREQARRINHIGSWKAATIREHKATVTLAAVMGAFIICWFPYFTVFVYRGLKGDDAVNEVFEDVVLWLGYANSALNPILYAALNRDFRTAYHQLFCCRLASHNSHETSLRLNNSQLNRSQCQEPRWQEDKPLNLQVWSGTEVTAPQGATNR

Structure (SMILES) | inhibition [3] [%] | EC50 [4] [µM] | Ratio [5] | inhibition in vivo at 20 mg/kg [1] [%] | inhibition [2] | inhibition in vivo at 20 mg/kg [6] [%] | inhibition [7]
CNC(=S)NCCSCc1[nH]cnc1C [METIAMIDE] | – | – | 0.003 | 76 | – | 46 | –
Cc1cc(C)c2ccc(=O)n(CCN(C(C)C)C(C)C)c2n1 | – | 4.78 | 0.011 | 57 | inactive | – | –
Cc1cc(C)c2ccc(=O)n(CCN3C(C)(C)CCCC3(C)C)c2n1 | < 30 | – | – | < 25 | inactive | – | –
Cc1cc(C)c2ccc(=O)n(CCN3CCCCC3)c2n1 | – | 10.7 | – | 40 | inactive | – | –
CCCCN(CCCC)CCn1c(=O)ccc2c(C)cc(C)nc21 | – | 5.46 | – | 33 | inactive | – | –
CN(C)CCn1c(=O)ccc2cccnc21 | < 30 | – | 0.54 | 59 | inactive | – | –
Cc1cc(C)c2ccc(=O)n(CC[N+](C)(C)C)c2n1 | < 30 | – | – | < 25 | inactive | – | –
CC(C)Cc1ccc2ccc(=O)n(CCN(C)C)c2n1 | – | 0.585 | 0.21 | < 25 | inactive | – | –
CC(C)c1ccc2ccc(=O)n(CCN(C)C)c2n1 | – | 2.31 | – | < 25 | inactive | – | –
Cc1cc(C)c2c(n1)N(CCN(C)C)CCC2 | – | 4.33 | – | – | inactive | – | inactive
Cc1cc(C)c2ccc(=O)n(CCN(C3CCCCC3)C3CCCCC3)c2n1 | < 30 | – | – | < 25 | inactive | – | –
CCc1ccc2ccc(=O)n(CCN(C)C)c2n1 | – | 3.22 | – | < 25 | inactive | – | –
C/N=C(\S)NCCSCc1[nH]cnc1C [METIAMIDE] | – | 1.15 | – | – | – | – | –
Cc1cc(C)c2ccc(=O)n(CC(C)(C)N(C)C)c2n1 | – | 38 | – | 38 | inactive | – | –
CC(C)N(CCn1c(=O)ccc2cccnc21)C(C)C | – | 76.5 | – | 51 | inactive | – | –
Cc1cc(C)c2c(n1)N(CCN(C)C)C(=O)CC2 | – | 19.4 | 0.013 | < 25 | inactive | – | –
CCn1c(=O)ccc2c(C)cc(C)nc21 | < 30 | – | – | < 25 | inactive | – | –
CN(C)CCn1c(=O)ccc2ccccc21 | < 30 | – | – | < 25 | inactive | – | –

More lines, main results first:

inhibition [3] [%] | EC50 [4] [µM] | Ratio [5] | Structure (SMILES) | inhibition in vivo at 20 mg/kg [1] [%] | inhibition [2] | inhibition in vivo at 20 mg/kg [6] [%] | inhibition [7]
< 30 | – | – | Cc1cc(C)c2ccc(=O)n(CCCCN(C)C)c2n1 | < 25 | inactive | – | –
– | 19 | – | CCc1cc(CC)c2ccc(=O)n(CCN(C)C)c2n1 | < 25 | inactive | – | –
< 30 | – | – | Cc1cc(C(F)(F)F)c2ccc(=O)n(CCN(C)C)c2n1 | 52 | inactive | – | –
< 30 | – | – | Cc1ccnc2c1ccc(=O)n2CCN(C)C | 58 | inactive | – | –
– | 48.2 | – | Cc1nc2c(ccc(=O)n2CCN(C)C)c(C)c1C | 61 | inactive | – | –
– | 156 | – | Cc1cc(C)c2ccc(=O)n(CCN)c2n1 | < 25 | inactive | – | –
– | 16 | 0.18 | Cc1cc(C)c2ccc(=O)n(CCN(C)C)c2n1 | 40 | inactive | – | –
< 30 | – | – | CN(C)CCn1c(=O)ccc2c(C(F)(F)F)cc(C(F)(F)F)nc21 | 32 | inactive | – | –
– | 4.1 | – | CCN(CC)CCn1c(=O)ccc2c(C)cc(C)nc21 | < 25 | inactive | – | –
– | 9.43 | – | Cc1ccc2ccc(=O)n(CCN(C)C)c2n1 | < 25 | inactive | – | –
– | 91.2 | – | CNCCn1c(=O)ccc2c(C)cc(C)nc21 | < 25 | inactive | – | –
– | 26.8 | – | COc1cc(C)c2ccc(=O)n(CCN(C)C)c2n1 | 27 | inactive | – | –
– | 14 | – | Cc1cc(C)c2ccc(=S)n(CCN(C)C)c2n1 | 41 | inactive | – | –
– | 5.35 | – | Cc1cc(C(F)(F)F)nc2c1ccc(=O)n2CCN(C)C | 34 | inactive | – | –
< 30 | – | – | Cc1cc(C)c2ccc(=O)n(CCCN(C)C)c2n1 | 31 | inactive | – | –
– | 34.7 | – | Cc1cc(Cl)nc2c1ccc(=O)n2CCN(C)C | < 25 | inactive | – | –
< 30 | – | – | Cc1cnc2c(ccc(=O)n2CCN(C)C)c1 | 58 | inactive | – | –
